According to ChEMBL document CHEMBL1129478, “Structure-activity relationship studies of novel 4-[2-[bis(4-fluorophenyl)methoxy]ethyl]-1-(3-phenylpropyl)piperidine analogs: synthesis and biological evaluation at the dopamine and serotonin transporter sites” (J Med Chem, 1996):
pIC50: −log10 of the molar value.

What follows are molecules tested against Monoamine transporters; serotonin & dopamine (Rattus norvegicus) (UniProt P31652+P23977) (assay: Selectivity for serotonin and dopamine transporters).
Assay type: protein assay

Chain of Monoamine transporters; serotonin & dopamine (Rattus norvegicus) (P23977 whole entry, looked up): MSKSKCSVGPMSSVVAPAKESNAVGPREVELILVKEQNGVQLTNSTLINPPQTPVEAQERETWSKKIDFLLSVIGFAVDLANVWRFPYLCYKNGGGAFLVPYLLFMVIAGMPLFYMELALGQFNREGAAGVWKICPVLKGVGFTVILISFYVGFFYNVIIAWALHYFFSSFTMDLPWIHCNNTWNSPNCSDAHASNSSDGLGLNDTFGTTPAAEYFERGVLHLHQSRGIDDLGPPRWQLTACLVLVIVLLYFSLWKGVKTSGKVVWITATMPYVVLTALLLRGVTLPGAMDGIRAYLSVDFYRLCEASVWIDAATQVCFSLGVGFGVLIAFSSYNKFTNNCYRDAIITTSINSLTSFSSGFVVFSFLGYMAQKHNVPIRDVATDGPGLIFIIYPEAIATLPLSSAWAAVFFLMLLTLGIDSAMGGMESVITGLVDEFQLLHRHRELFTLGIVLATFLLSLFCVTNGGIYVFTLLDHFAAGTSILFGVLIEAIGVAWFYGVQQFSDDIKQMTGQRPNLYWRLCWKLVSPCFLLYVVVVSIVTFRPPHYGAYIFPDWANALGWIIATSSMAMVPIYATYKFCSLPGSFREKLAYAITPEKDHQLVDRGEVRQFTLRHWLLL
Chain of Monoamine transporters; serotonin & dopamine (Rattus norvegicus) (P31652 whole entry, looked up): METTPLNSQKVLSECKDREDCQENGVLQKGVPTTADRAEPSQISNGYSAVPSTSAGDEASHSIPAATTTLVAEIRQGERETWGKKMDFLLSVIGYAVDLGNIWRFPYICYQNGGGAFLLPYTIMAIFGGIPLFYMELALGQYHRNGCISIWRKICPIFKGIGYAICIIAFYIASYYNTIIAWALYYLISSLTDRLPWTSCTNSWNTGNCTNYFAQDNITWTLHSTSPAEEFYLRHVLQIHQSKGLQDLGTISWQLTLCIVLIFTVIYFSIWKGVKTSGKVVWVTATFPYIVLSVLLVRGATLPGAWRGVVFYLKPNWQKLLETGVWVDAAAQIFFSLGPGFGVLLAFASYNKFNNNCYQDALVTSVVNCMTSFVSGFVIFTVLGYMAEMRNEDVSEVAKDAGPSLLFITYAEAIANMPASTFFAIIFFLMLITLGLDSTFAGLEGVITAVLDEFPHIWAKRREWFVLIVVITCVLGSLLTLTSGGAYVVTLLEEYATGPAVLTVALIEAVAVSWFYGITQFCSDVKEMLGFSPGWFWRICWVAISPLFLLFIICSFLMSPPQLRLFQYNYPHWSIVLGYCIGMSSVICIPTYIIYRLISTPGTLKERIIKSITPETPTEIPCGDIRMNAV

SMILES | Selectivity
COc1ccc(C(OCCC2CCN(CCCc3ccccc3)CC2)c2ccc(OC)cc2)cc1 | 1.3
Fc1ccc(C(OCC2CCN(CCc3ccccc3)CC2)c2ccc(F)cc2)cc1 | 17.5
Fc1ccc(C(OCC2CCN(CCCc3ccccc3)CC2)c2ccc(F)cc2)cc1 | 8.6
Brc1ccc(C(OCCC2CCN(CCc3ccccc3)CC2)c2ccc(Br)cc2)cc1 | 1.6
Fc1ccc(C(OCCC2CCN(Cc3ccccc3)CC2)c2ccc(F)cc2)cc1 | 20
Fc1ccc(C(OCCC2CCN(CCCc3ccccc3)CC2)c2ccc(F)cc2)cc1 | 3.3
c1ccc(CCCN2CCC(CCOC(c3ccccc3)c3ccccc3)CC2)cc1 | 20
c1ccc(CN2CCC(COC(c3ccccc3)c3ccccc3)CC2)cc1 | 0.7
Brc1ccc(C(OCCC2CCN(CCCc3ccccc3)CC2)c2ccc(Br)cc2)cc1 | 5.2
c1ccc(CN2CCC(CCOC(c3ccccc3)c3ccccc3)CC2)cc1 | 49
c1ccc(CCCN2CCC(COC(c3ccccc3)c3ccccc3)CC2)cc1 | 4
Fc1ccc(C(OCC2CCN(Cc3ccccc3)CC2)c2ccc(F)cc2)cc1 | 6
Clc1ccc(C(OCCC2CCN(CCCc3ccccc3)CC2)c2ccc(Cl)cc2)cc1 | 3.5
c1ccc(CCN2CCC(COC(c3ccccc3)c3ccccc3)CC2)cc1 | 4.2
Clc1ccc(C(OCCC2CCN(CCc3ccccc3)CC2)c2ccc(Cl)cc2)cc1 | 3.6
Cc1ccc(C(OCCC2CCN(CCc3ccccc3)CC2)c2ccc(C)cc2)cc1 | 2.8

The molecules below were run against Sodium-dependent dopamine transporter (Rattus norvegicus, UniProt P23977) (assay: Binding affinity at dopamine transporter from rat striatal membrane tissue by [3H]CFT displacement.).
Assay type: tissue-based, Striatum
Outline: (§1)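 Rat striatal P2 membranes: tissue homogenised in 0.32 M sucrose, pellet polytronned in ice-cold 35 mM sodium phosphate, pH 7.4. Incubation 2 h on ice, final sodium phosphate 30 mM, final DMSO 0.5%. Five inhibitor concentrations set after range-finding. Mean ± SEM of 3–5 (DAT, [3H]CFT) or 2–3 (SERT, [3H]citalopram) independent experiments, each in triplicate.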

Chain of Sodium-dependent dopamine transporter (P23977 whole entry): as the sequence (P23977 whole entry, looked up) above

SMILES | pIC50
COc1ccc(C(OCCC2CCN(CCCc3ccccc3)CC2)c2ccc(OC)cc2)cc1 | 6.59
Fc1ccc(C(OCC2CCN(CCc3ccccc3)CC2)c2ccc(F)cc2)cc1 | 7.87
Fc1ccc(C(OCC2CCN(CCCc3ccccc3)CC2)c2ccc(F)cc2)cc1 | 7.89
Brc1ccc(C(OCCC2CCN(CCc3ccccc3)CC2)c2ccc(Br)cc2)cc1 | 6.42
Fc1ccc(C(OCCC2CCN(Cc3ccccc3)CC2)c2ccc(F)cc2)cc1 | 8.01
Fc1ccc(C(OCCC2CCN(CCCc3ccccc3)CC2)c2ccc(F)cc2)cc1 | 7.78
c1ccc(CCCN2CCC(CCOC(c3ccccc3)c3ccccc3)CC2)cc1 | 7.92
c1ccc(CN2CCC(COC(c3ccccc3)c3ccccc3)CC2)cc1 | 6.15
Brc1ccc(C(OCCC2CCN(CCCc3ccccc3)CC2)c2ccc(Br)cc2)cc1 | 6.80
c1ccc(CN2CCC(CCOC(c3ccccc3)c3ccccc3)CC2)cc1 | 7.82
c1ccc(CCCN2CCC(COC(c3ccccc3)c3ccccc3)CC2)cc1 | 7.84
Fc1ccc(C(OCC2CCN(Cc3ccccc3)CC2)c2ccc(F)cc2)cc1 | 6.90
Clc1ccc(C(OCCC2CCN(CCCc3ccccc3)CC2)c2ccc(Cl)cc2)cc1 | 7.19
c1ccc(CCN2CCC(COC(c3ccccc3)c3ccccc3)CC2)cc1 | 6.97
Clc1ccc(C(OCCC2CCN(CCc3ccccc3)CC2)c2ccc(Cl)cc2)cc1 | 6.94
Cc1ccc(C(OCCC2CCN(CCc3ccccc3)CC2)c2ccc(C)cc2)cc1 | 6.51

What follows are molecules tested against Sodium-dependent serotonin transporter (Rattus norvegicus, UniProt P31652) (assay: Binding affinity at serotonin transporter from rat brain striatal membrane by [3H]citalopram displacement.).
Assay type: tissue-based
Outline: as §1

Chain of Sodium-dependent serotonin transporter (P31652 whole entry): as the sequence (P31652 whole entry, looked up) above

SMILES | pIC50
COc1ccc(C(OCCC2CCN(CCCc3ccccc3)CC2)c2ccc(OC)cc2)cc1 | 6.47
Fc1ccc(C(OCC2CCN(CCc3ccccc3)CC2)c2ccc(F)cc2)cc1 | 6.63
Fc1ccc(C(OCC2CCN(CCCc3ccccc3)CC2)c2ccc(F)cc2)cc1 | 6.95
Brc1ccc(C(OCCC2CCN(CCc3ccccc3)CC2)c2ccc(Br)cc2)cc1 | 6.20
Fc1ccc(C(OCCC2CCN(Cc3ccccc3)CC2)c2ccc(F)cc2)cc1 | 6.70
Fc1ccc(C(OCCC2CCN(CCCc3ccccc3)CC2)c2ccc(F)cc2)cc1 | 7.26
c1ccc(CCCN2CCC(CCOC(c3ccccc3)c3ccccc3)CC2)cc1 | 6.63
Fc1ccc(C(OCCC2CCN(CCc3ccccc3)CC2)c2ccc(F)cc2)cc1 | 7.50
c1ccc(CCN2CCC(CCOC(c3ccccc3)c3ccccc3)CC2)cc1 | 6.99
c1ccc(CN2CCC(COC(c3ccccc3)c3ccccc3)CC2)cc1 | 6.26
Brc1ccc(C(OCCC2CCN(CCCc3ccccc3)CC2)c2ccc(Br)cc2)cc1 | 6.08
c1ccc(CN2CCC(CCOC(c3ccccc3)c3ccccc3)CC2)cc1 | 6.13
c1ccc(CCCN2CCC(COC(c3ccccc3)c3ccccc3)CC2)cc1 | 7.24
Fc1ccc(C(OCC2CCN(Cc3ccccc3)CC2)c2ccc(F)cc2)cc1 | 6.12
Clc1ccc(C(OCCC2CCN(CCCc3ccccc3)CC2)c2ccc(Cl)cc2)cc1 | 6.65
c1ccc(CCN2CCC(COC(c3ccccc3)c3ccccc3)CC2)cc1 | 6.34
Clc1ccc(C(OCCC2CCN(CCc3ccccc3)CC2)c2ccc(Cl)cc2)cc1 | 6.38
Cc1ccc(C(OCCC2CCN(CCc3ccccc3)CC2)c2ccc(C)cc2)cc1 | 6.05
